Laboratory results published in ChEMBL document CHEMBL1148422, “N-isoquinolin-5-yl-N'-aralkyl-urea and -amide antagonists of human vanilloid receptor 1” (Bioorg Med Chem Lett, 2004).

Legend:
[1] = molecular target: T1, Transient receptor potential cation channel subfamily V member 1 (Homo sapiens, UniProt Q8NER1); test: Antagonistic activity towards human vanilloid receptor subtype 1 expressed in HEK293 cell […], as inhibition of agonist-induced intracellular [Ca2+] levels.; format: functional, cell-based
[2] = molecular target: T1, Transient receptor potential cation channel subfamily V member 1; test: Binding affinity towards human vanilloid receptor subtype 1 expressed in HEK293 cell membrane using [3H]-RTX as radioligand.; format: cell membranes
How it was run: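 Membranes from hVR1/HEK293 cells homogenized twice with a Polytron in 20 mM HEPES pH 7.4 with 5.8 mM NaCl, 320 mM sucrose, 2 mM MgCl2, 0.75 mM CaCl2 and 5 mM KCl. Spun at 3000 rpm for 10 min; supernatant spun at 18,000 rpm for 20 min; pellet taken up in assay buffer.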

T1 sequence (Q8NER1 whole entry): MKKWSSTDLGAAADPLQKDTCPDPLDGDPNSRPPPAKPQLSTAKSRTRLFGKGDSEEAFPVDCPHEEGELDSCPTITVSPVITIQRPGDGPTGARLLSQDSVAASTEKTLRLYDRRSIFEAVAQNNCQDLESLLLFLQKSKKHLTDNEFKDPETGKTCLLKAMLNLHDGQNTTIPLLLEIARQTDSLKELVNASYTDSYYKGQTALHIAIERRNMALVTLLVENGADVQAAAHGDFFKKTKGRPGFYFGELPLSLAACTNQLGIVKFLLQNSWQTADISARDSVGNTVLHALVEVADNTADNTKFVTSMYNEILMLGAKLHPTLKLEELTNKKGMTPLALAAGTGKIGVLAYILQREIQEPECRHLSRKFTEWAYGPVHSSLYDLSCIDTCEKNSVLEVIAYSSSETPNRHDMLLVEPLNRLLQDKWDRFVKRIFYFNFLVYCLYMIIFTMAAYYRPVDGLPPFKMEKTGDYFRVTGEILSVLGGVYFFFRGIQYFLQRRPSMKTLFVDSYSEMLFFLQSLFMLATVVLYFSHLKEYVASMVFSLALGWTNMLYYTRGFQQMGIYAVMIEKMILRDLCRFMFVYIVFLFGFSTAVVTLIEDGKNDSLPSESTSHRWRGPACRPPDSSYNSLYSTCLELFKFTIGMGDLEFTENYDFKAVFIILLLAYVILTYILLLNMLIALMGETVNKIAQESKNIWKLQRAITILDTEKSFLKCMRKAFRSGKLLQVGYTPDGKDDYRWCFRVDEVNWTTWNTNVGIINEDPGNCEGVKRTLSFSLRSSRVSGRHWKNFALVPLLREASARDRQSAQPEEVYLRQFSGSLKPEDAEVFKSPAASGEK

Row | Structure (SMILES) | IC50 [1] | Ki [2]
1 | O=C(/C=C/c1ccccc1)Nc1cccc2cnccc12 | 1.5 µM | –
2 | O=C(Nc1ccc(Cl)c(Cl)c1)Nc1cccc2cnccc12 | 0.17 µM | 0.017 µM
3 | CC(C)(C)c1ccc(CCC(=O)Nc2cccc3cnccc23)cc1 | 0.41 µM | 0.011 µM
4 | O=C(CCc1ccc(C(F)(F)F)cc1)Nc1cccc2cnccc12 | 0.038 µM | 0.06 µM
5 | COc1ccc(CCNC(=O)Nc2cccc3cnccc23)cc1 | 0.68 µM | –
6 | O=C(NCCc1ccccc1)Nc1cccc2cnccc12 | 1 µM | –
7 | CCCCc1ccc(NC(=O)Nc2cccc3cnccc23)cc1 | 0.49 µM | 0.33 µM
8 | CCCCCc1ccc(C(=O)Nc2cccc3cnccc23)cc1 | 2.4 µM | 0.071 µM
9 | COc1ccc(CNC(=O)Nc2cccc3cnccc23)cc1 | 0.045 µM | –
10 | O=C(Nc1cccc(C(F)(F)F)c1)Nc1cccc2cnccc12 | 0.032 µM | 0.019 µM
11 | O=C(Nc1cc(C(F)(F)F)cc(C(F)(F)F)c1)Nc1cccc2cnccc12 | 0.032 µM | 0.0014 µM

Stronger by IC50 [1], values ahead:

Row | IC50 [1] | Ki [2] | Structure (SMILES)
12 | 0.003 µM | 0.0003 µM | CC(C)(C)c1ccc(CNC(=O)Nc2cccc3cnccc23)cc1
13 | 0.006 µM | – | O=C(NCc1ccc(Cl)cc1)Nc1cccc2cnccc12
14 | 0.011 µM | 0.023 µM | O=C(NCc1cccc(C(F)(F)F)c1)Nc1cccc2cnccc12
15 | 0.004 µM | 0.009 µM | O=C(NCc1ccc(Cl)c(Cl)c1)Nc1cccc2cnccc12
16 | 0.003 µM | – | CC(C)(C)c1ccc(CCNC(=O)Nc2cccc3cnccc23)cc1
17 | 0.003 µM | 0.0013 µM | O=C(NCc1ccc(OC(F)(F)F)cc1)Nc1cccc2cnccc12
18 | 0.003 µM | 0.005 µM | O=C(NCc1ccc(C(F)(F)F)cc1)Nc1cccc2cnccc12
19 | 0.019 µM | – | O=C(NCCc1cccc(C(F)(F)F)c1)Nc1cccc2cnccc12
20 | 0.006 µM | 0.0008 µM | O=C(NCc1ccc(Cl)c(C(F)(F)F)c1)Nc1cccc2cnccc12
21 | 0.005 µM | 0.0012 µM | CC(C)(C)c1ccc(/C=C/C(=O)Nc2cccc3cnccc23)cc1
22 | 0.013 µM | 0.004 µM | CCC(C)(C)c1ccc(CCC(=O)Nc2cccc3cnccc23)cc1
23 | 0.01 µM | 0.017 µM | O=C(NCCc1ccc(Cl)c(Cl)c1)Nc1cccc2cnccc12
24 | 0.011 µM | – | O=C(NCCc1ccc(OC(F)(F)F)cc1)Nc1cccc2cnccc12
25 | 0.019 µM | 0.022 µM | O=C(NCCc1ccc(C(F)(F)F)cc1)Nc1cccc2cnccc12
